Laboratory results from ChEMBL document CHEMBL4396943, “The tetrahydroxanthone-dimer phomoxanthone A is a strong inducer of apoptosis in cisplatin-resistant solid cancer cells” (Bioorg Med Chem, 2019).
Calls of active or inactive are those of the source. The rule behind the calls is not given here.

Columns and labels:
J82 [1] = experiment: Induction of apoptosis in cisplatin resistant human J82 cells assessed as depolarization of mitochondrial membrane potential incubated for 1 hr by TMRE staining based flow cytometry; format: functional, cell-based
Summary of the method: (§1)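 Cells seeded overnight; medium switched to FBS-free just before treatment to avoid TMRE ester cleavage. Exposure 1 h, 2 h or 24 h, then TMRE staining for 20 min. Cells trypsinized, centrifuged at 4 °C and read by flow cytometry. Medium as negative control, 20 µM CCCP as positive control. […]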

J82 [2] = experiment: Ratio of IC50 for antiproliferative activity in human J82 cells to cisplatin-resistant human J82 cells assessed as reduction of cell viability incubated for 72 hrs by MTT assay; format: functional
Summary of the method: (§2)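 Cells seeded in 96-well plates overnight, exposed 72 h to increasing concentrations. MTT (5 mg/ml) added for 15 min, formazan dissolved in DMSO, absorbance read at 544 nm with 690 nm background subtracted. IC50 is the concentration reducing signal by 50%. Three independent experiments in triplicate. CisR sublines made by weekly intermittent cisplatin exposure for 24–30 weeks.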

KYSE-510 [3] = experiment: Antiproliferative activity against human cisplatin resistant KYSE-510 cells assessed as reduction in cell viability incubated for 72 hrs by MTT assay; format: functional, cell-based; details: KYSE-510, 72 h
Summary of the method: (§3)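 Cells seeded overnight in 96-well plates, then exposed to increasing concentrations (compound dissolved in DMSO, diluted in medium) for the stated time. MTT (5 mg/ml in PBS) added for 15 min, formazan dissolved in DMSO, absorbance read at 544 nm minus 690 nm background. IC50 = concentration giving 50% signal decrease. At least three independent experiments in triplicate.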

A2780 [4] = experiment: Induction of apoptosis in human A2780 cells assessed as increase in intracellular calcium level at 10 to 30 uM incubated for 30 mins in presence of 1 mM extracellular calcium by fluorimetry; format: functional, cell-based
Summary of the method: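 Cells seeded in 96-well plates overnight, washed twice with Krebs-HEPES buffer, loaded 1 h at 37 °C in the dark with Oregon Green BAPTA-1 AM (final 3 µM) and Pluronic F-127. Buffer replaced, PXA added, fluorescence at 544 nm recorded for 30 min, with or without 1 mM extracellular Ca2+. Three experiments, mean ± SEM.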

A2780 [5] = experiment: Induction of apoptosis in human A2780 cells assessed as nuclear condensation by measuring reduced size and increased intensity of nuclei at 10 uM incubated for 24 hrs by hoechst 33342 staining based fluorescence microscopy; format: functional, cell-based
K562 = experiment: Antiproliferative activity against human K562 cells assessed as reduction in cell viability incubated for 72 hrs by MTT assay; format: functional, cell-based; details: K562, 72 h; summary of the method: as §3
A2780cisR [6] = experiment: Effect on ROS generation in human A2780cisR cells at 316 nM incubated for 18 hrs by H2DCFDA staining based flow cytometry; format: functional, cell-based
Summary of the method: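 Cells plated in 24-well plates (about 150,000/well) overnight, then exposed 18 h. Washed and moved to phenol red-free, serum-free RPMI-1640, then loaded with 10 µM H2DCF-DA for 30 min at 37 °C in the dark. One aliquot read directly, the other after 250 µM H2O2 for 1 h at 37 °C. DCF fluorescence read by flow cytometry. Three independent experiments.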

A2780 [7] = experiment: Antiproliferative activity against human A2780 cells assessed as reduction in cell viability incubated for 48 hrs by MTT assay; format: functional, cell-based; details: A2780, 48 h; summary of the method: as §3
A2780cisR [8] = experiment: Antiproliferative activity against human A2780cisR cells assessed as reduction in cell viability incubated for 72 hrs by MTT assay; format: functional, cell-based; summary of the method: as §3
A2780cisR [9] = experiment: Induction of apoptosis in human A2780cisR cells assessed as depolarization of mitochondrial membrane potential at 1 uM incubated for 1 hr by TMRE staining based flow cytometry; format: functional
Summary of the method: (§4)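 Cells seeded overnight; complete medium swapped for FBS-free medium just before treatment to avoid TMRE ester cleavage. Exposure to PXA for 1 h, 2 h or 24 h. TMRE staining 20 min, cells collected by trypsinisation, ΔΨm read by flow cytometry. Medium served as negative control, 20 µM CCCP as positive control. Mean ± SEM reported.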

[10] = Antiproliferative activity against human Cal27CisR cells assessed as reduction in cell viability incubated for 72 hrs by MTT assay; format: functional, cell-based; summary of the method: as §3
A2780 [11] = experiment: Induction of apoptosis in human A2780 cells assessed as decrease in claspin expression at 5 uM incubated for 24 hrs by proteome profiler analysis; format: functional, cell-based
Summary of the method: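 A2780 cells treated 24 h with 5 µM, then apoptosis-related proteins read on an antibody array (Proteome Profiler human apoptosis array) per kit instructions.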

J82 [12] = experiment: Induction of apoptosis in cisplatin-resistant human J82 cells assessed as nuclear condensation by measuring reduced size and increased intensity of nuclei at 30 uM incubated for 24 hrs by hoechst 33342 staining based fluorescence microscopy; format: functional, cell-based
KYSE-510 [13] = experiment: Potency index, ratio of cisplatin IC50 to compound IC50 for antiproliferative activity in human KYSE-510 cells assessed as reduction in cell viability incubated for 72 hrs by MTT assay; format: functional; summary of the method: as §2
A2780cisR [14] = experiment: Induction of apoptosis in human A2780cisR cells assessed as decrease in claspin expression at 5 uM incubated for 24 hrs by proteome profiler analysis; format: functional, cell-based
Summary of the method: (§5)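 A2780 and A2780CisR cells treated 24 h with 5 µM PXA; apoptosis-related proteins profiled with a human apoptosis antibody array following kit instructions.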

A2780 [15] = experiment: Induction of apoptosis in human A2780 cells assessed as increase in caspase 3 cleavage at 5 uM incubated for 24 hrs by proteome profiler analysis; format: functional, cell-based; summary of the method: as §5
J82 [16] = experiment: Cell cycle arrest in cisplatin resistant human J82 cells assessed as accumulation at G1 phase at 5 uM incubated for 24 hrs by propidium iodide staining based flow cytometry (reference value: 78.1%); format: functional
Summary of the method: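 After 24 h exposure, cells washed in ice-cold PBS. About 2 million cells fixed in cold 70% ethanol at −20 °C for at least 24 h. Stained with 0.1% Triton X-100, 200 µg/ml RNase A and 20 µg/ml propidium iodide in PBS, 15 min at 37 °C in the dark. DNA content read by flow cytometry with doublet discrimination. Medium as untreated control, paclitaxel as G2/M control. Three independent experiments.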

J82 [17] = experiment: Induction of apoptosis in cisplatin resistant human J82 cells assessed as depolarization of mitochondrial membrane potential incubated for 2 hrs by TMRE staining based flow cytometry; format: functional, cell-based; summary of the method: as §1
J82 [18] = experiment: Induction of apoptosis in human J82 cells assessed as depolarization of mitochondrial membrane potential incubated for 2 hrs by TMRE staining based flow cytometry; format: functional, cell-based; summary of the method: as §4
A2780cisR [19] = experiment: Reduction of H2O2-induced ROS generation in human A2780cisR cells at 316 nM incubated for 18 hrs by H2DCFDA staining based flow cytometry; format: functional, cell-based
Summary of the method: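 Cells plated overnight in growth medium (approx. 150,000 cells/well), exposed to compound for 18 h. Then washed with PBS and moved to phenol red-free RPMI-1640 without FBS or antibiotics. Loaded with 10 µM H2DCF-DA, 30 min, 37 °C, dark. One aliquot then given 250 µM H2O2 for 1 h at 37 °C in the dark. DCF fluorescence read by flow cytometry; three independent experiments.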

CC(=O)OC[C@]12Oc3c(-c4ccc(O)c5c4O[C@@]4(COC(C)=O)C(=C(O)C[C@@H](C)[C@H]4OC(C)=O)C5=O)ccc(O)c3C(=O)C1=C(O)C[C@@H](C)[C@H]2OC(C)=O [PHOMOXANTHONE A]
Activity (J82 [1]): Dose-dependent effect
IC50 (J82 [1]; J82, 1 h): 3.12 µM
Ratio IC50 (J82 [2]): 1.6
IC50 (KYSE-510 [3]): 0.79 µM
Activity (A2780 [4]): Active
Activity (A2780 [5]): Active
IC50 (K562): 1.86 µM
Activity (A2780cisR [6]): inactive
IC50 (A2780 [7]; read-out: IC50): 1.18 µM
IC50 (A2780 [7]; read-out: pIC50 (converted)): 1.17 µM
IC50 (A2780cisR [8]; read-out: IC50): 1.37 to 1.38 µM
IC50 (A2780cisR [8]; read-out: pIC50 (converted)): 1.38 µM
Activity (A2780cisR [9]): 73%
IC50 [10]: 5.62 µM
Activity (A2780 [11]): Active
Activity (J82 [12]): Active
Ratio IC50 (KYSE-510 [13]): 2 - 10
Activity (A2780cisR [14]): Active
Activity (A2780 [15]): Active
Activity (J82 [16]): 79.3%
Activity (J82 [17]): Dose-dependent effect
IC50 (J82 [17]; J82, 2 h): 2.75 µM
Activity (J82 [18]): Dose-dependent effect
IC50 (J82 [18]; J82, 2 h): 3.34 µM
inhibition (A2780cisR [19]): inactive
